Data published in the EternaBench riboswitch data.

System: MS2 coat protein
Experiment: apparent Kd, MS2 coat protein; higher = weaker binding; RNA-MaP array
Outline: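 Designed RNAs were transcribed on an Illumina sequencing chip from sequenced DNA templates. They were incubated at room temperature with fluorescently labeled MS2 coat protein at 1.5 nM to 3 μM, for 0.8–1.5 h at the lowest to 10–20 min at the highest concentrations, in Tris-HCl pH 7.5 buffer with KCl, MgCl2, BSA, DTT, tRNA and Tween20, with or without input ligand. Apparent Kd is the median of per-cluster binding-curve fits. Designs measured on fewer than 10 clusters were excluded.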

[1] = designed as: OFF switch for theophylline, no ligand
[2] = ligand present: theophylline, designed as: OFF switch for theophylline
[3] = designed as: OFF switch for flavin mononucleotide, no ligand
[4] = ligand present: flavin mononucleotide, designed as: OFF switch for flavin mononucleotide
[5] = designed as: ON switch for flavin mononucleotide, no ligand
[6] = ligand present: flavin mononucleotide, designed as: ON switch for flavin mononucleotide
[7] = designed as: ON switch for tryptophan, no ligand
[8] = ligand present: tryptophan, designed as: ON switch for tryptophan
[9] = designed as: ON switch for theophylline, no ligand
[10] = ligand present: theophylline, designed as: ON switch for theophylline

Sequence	apparent Kd [3] [nM]	apparent Kd [4] [nM]	apparent Kd [5] [nM]	apparent Kd [6] [nM]	other results
CAAAUAGACCACGAUACCAGAACACAAGGAGUAAUAUCAAACAUGAGGAUCACCCAUGUCUUCCCUUGGCAGCGUAGCACGGAGU					apparent Kd [1]: 11.7 nM; apparent Kd [2]: 13.3 nM
CAAGGGAAAGUCAGGAUAUGCACAACCGACCGUUUGCAGAAGGGACAUGAGGAUCACCCAUGUGUGGAACUGUU	9.02	21.4			
CACAUUCCUUAGAAGGCUACGAAUUUAGCGCGUAGAGGAUAUAAGGGAUACAUGAGGAUCACCCAUGUGAUAUAUCUUCUGAAA	20.8	24.1			
CACGAACAUGAGGAUCACCCAUGUCAGGAUAUCGUGCUAAUCCCAUAAUCGGCGCGCACGAGAAGGGACCAGGG	12.7	19.6			
CAGCCGGCCUAGAAGGUCGAAAUCCAAAUCGUCGAAGGAUAUAGGUCCAGAAAACAAUUACAUGAGGAUCACCCAUGUAUCCUG			21.5	14.2	
CAGUGAGCCAAGAAGGUUGCUGACGAUAGUGGCAAAGGAUAUUGAGGGCGCAAUCAUUUACAUGAGGAUCACCCAUGUUCUUAC			35.4	17.5	
CAUAAACCCUAGAAGGGCGCAUUAUGUAGAUUCGCAGGAUAUAGGAACGGGAUCGUGUAUACAACAUGAGGAUCACCCAUGUCA			15.4	14.4	
CCAUAAGACGAGAAGGGCUGCCAACUAGGUAGAGCAGGAUAUCGUCUUACUCGUCAUGGCAAAACAUGAGGAUCACCCAUGUAU	8.16	7.82			
CCCGACGAGCCUGAGAUUAAGUAAGCGGAUACCAGAGAUAGGUAGCUCCCUUGGCAGCCGUGGACAUGAGGAUCACCCAUGUCAC					apparent Kd [1]: 11.1 nM; apparent Kd [2]: 11.2 nM
CCCGUGCUGCGAGGAUAUGUGUAGGAUGUUUCCACAGAAGGCGCUGGAGACAUGAGGAUCACCCAUGUGAACCCACGUACGACA			24.9	19.9	
CCGUUUCGGACAAGCAACACAUGAGGAUCACCCAUGUCAAUCUAGGAUAUCAUAAGGAUAUAACGUGAGAAGGAGAGCGACAGG	33.2	24.4			
CCGUUUGAUCAGAAGGAACCAGUCGAACCAUGUGACAGACAUGAGGAUCACCCAUGUUCGCGCGGUUAGGAUAUGACAGCUCAG	13.2	64.5			
CCUAACUGAGGAUAUGACAACUGGCACAUGAGGAUCACCCAUGUAGACUCAUUCGAGUUAUCAGAAGGCAGAAUAU	10.7	18.8			
CCUCAAAGACAGAAGGAAGGUCCGCUACUAGCAGUAACAACAUGAGGAUCACCCAUGUCAAUACCUUAGGAUAUGUAAGAACGC			71.2	16.5	
CCUCACAUGAGGAUCACCCAUGUCUUUACACGAGGACCGGUACGGCCGCCACUCGUUCACAAAACAACCAGAAGUGAUGCCUACA					apparent Kd [7]: 140 nM; apparent Kd [8]: 169 nM
CCUCACGGACUCUCCACAUGAGGAUCACCCAUGUAAGCCGCGAAGGAUAUGAACGUCUCUCCGGGUCAGAAGGUCGCCGGUCCU	8.78	9.71			
CCUCGAUUUUGAUACCGAUAUGUCUUUGAUACCAGCGCCAUAGUACGCCCUUGGCAGCAAGAAACAUGAGGAUCACCCAUGUUAA					apparent Kd [1]: 16.7 nM; apparent Kd [2]: 49.8 nM
CCUGAGGUUAUAGGAUAUAGGCUAGAGAGGUACGAUUCUUUAUGAACAUGAGGAUCACCCAUGUCCUAGAAGGAUACUUAGUAG			58.1	112	
CCUUCGUCGAAUGUGUAACAUGAGGAUCACCCAUGUAGUCUGGAGGAUAUCUAACACAGCUGAAAAGAGAAGGCCAGGUCUGCA	26	48.6			
CGAAGUAGUAGAGGAUAUGCUAGAGAUGGUUCUGCAGAAGGCUACCCUCUUGAUUAUAUUACAUGAGGAUCACCCAUGUUGGUU	10.7	10.2			
CGAUGGGUAACAGGAUAUGAAUGGAAACCUCCAGUGUUGAGCACUUACAUGAGGAUCACCCAUGUUCAGAAGGGUUUGUGAUUG			38.9	59.9	
CGAUUACUGCAGAAGGGAGGGCCACAAAACAUGAGGAUCACCCAUGUAGAACUGAACGGGACUCCUCAGGAUAUGCGCCGAGAU			28.7	11.8	
CGCCACACAUGAUAAUCAUAACAUGAGGAUCACCCAUGUCAUAGAAGGUGCAUAUUUUAGAAUCGCAAGGAUAUAUGGACAAUU	16.2	18.7			
CGCCUACAUGAGGAUCACCCAUGUGAUGUUACGGUAGGAUAUAGAGCUGAGCCACUCUGCCUAGAAGGACCUAUAC			68.8	37.3	
CGGUGUGCAGAGGAUAUCGGCGUUUUCUCACAUCGAGAAGGCUGCACAUGAGGAUCACCCAUGUAUCUUUAGGA	58.6	189			
CGUAUGUGAGGAUAUCCGAAACUAUUUACCAAAUUAUAAGUGGAGAAGGCACAUGAGGAUCACCCAUGUGAUGG	11.5	24.6			
CUCACUAAGCUUUAGGAUAUAGACACUGGCACAUGAGGAUCACCCAUGUUCAACAAGGCGGAUAACUAGAAGGAAAGUAACCUUUU			11.9	9.64	

Sequence	apparent Kd [3] [nM]	apparent Kd [4] [nM]	apparent Kd [5] [nM]	apparent Kd [6] [nM]	other results
CUGACGUAACAUGAGGAUCACCCAUGUUUGGCGCUAUAGCAACAGGAUAUUCCGCUCACGGAGCUGAAGAAGGGUUACAGUCAC			14	8.37	
CUGAGCCUGUGUGUACAUGAGGAUCACCCAUGUUCGAUAGGGUAGGAUAUCGCAGUUUCUUGAGCCGAGAAGGACCCUAAUGGA	16.5	30.1			
CUGGGCCAAUAGAAGGGCGGGAGCGCAGGUGAUCAAACCUAUUACAUGAGGAUCACCCAUGUAACGCAGGAUAUAUCGGUUUUA	25.4	48			
CUUUAUACAUGAGGAUAUUGGAAAACCGGCGUACAAGAAGGCAUGACAUGAGGAUCACCCAUGUAAAGAUAAAGACAAAGCUAA			22.7	10.3	
GAAACAUUAGAAGGAUAUGAUACGAACACCGGGUACAUGAGGAUCACCCAUGUUCAGAAAUAAUAUCAGAAGGUCAGCAACAAA			985	418	
GAAGAAAAGUGAGGAUAUGGCAACCAGAUGACGCAAACAAUAAAACAUGAGGAUCACCCAUGUACCCAGAAGGCACCAAACAAA			15.2	9.48	
GAAUAGGAUCAGAAGGAGCUCCAACGGUGACAUGAGGAUCACCCAUGUACUAAACUACAGAAAAGCUAGGAUAUGAAUAAUAGG			27.7	25.4	
GACAAUAAUUCAACAAUCAAAAUAGUGGGACGAGGACCGGUACGGCCGCCACUCGCUGAAGCACAUGAGGAUCACCCAUGUCUAA					apparent Kd (designed as: OFF switch for tryptophan, no ligand): 17.2 nM; apparent Kd (ligand present: tryptophan, designed as: OFF switch for tryptophan): 17.8 nM
GACCCUACGGAGAAGGCACCUACAUGAGGAUCACCCAUGUUUGAUCGUUUGCCGGACGGCUUACGUGAGGAUAUCCAGGUACAG			14.8	7.2	
GACUAAUAGGAGAAGGGACAAUCUACAAUCGCGUCAGGAUAUCCGACAUGAGGAUCACCCAUGUAGAGAAGGGCGCAGCCCGGC			24.3	18.3	
GAUCUGGCGGUGAGGAUAUAUAUCAAAUGCAAGGCAUAGAAGGCACAUGAGGAUCACCCAUGUCUGCACCAGGG	14	15.6			
GCAACCCUGCAGAAGGGCGGGUGUACAUGAGGAUCACCCAUGUUAUCAGCAAAGUAGCUGGAUACGCAGGAUAUGCAGUCGAGU			164	29.6	
GCACUAGAGCAAGGAUAUAUAUCGGAAUCUACAUGAGGAUCACCCAUGUGUGUGACUUCUCGCAGAUAGAAGGUGCUCGCUGAC	433	206			
GCAUACGGAUAGAAGGAACUCUACGAUACGACAUGAGGAUCACCCAUGUAAUAUCAGUUAAACGGUUAGGAUAUAUGGGUAGUC			81.6	41.9	
GCAUUAGAGGACACAUGAGGAUCACCCAUGUGCAUCAUCAGAUAGGAUAUCUUAACAGAAAUUUGAGAGAAGGAUCGUGUUCGG	7.84	7.53			
GCAUUAUUAUUAGAUACCAGUGUCGCAGGCGACAUGAGGAUCACCCAUGUAAAGUUACUCCACCCUUGGCAGCUAGUUCGACUAC					apparent Kd [9]: 103 nM; apparent Kd [10]: 26.3 nM
GCGACUUUUACCGAGGAUAUGUCGUGACACACAUGAGGAUCACCCAUGUUUCUAAGUCCUGGAAUACAGAAGGCGGUAUUAAUACA			7.53	5.42	
GCGCGCGGUGGCGGUCAACAUGAGGAUCACCCAUGUGUGAACAGAAGGCGCGUAUGCUACCAUGGCGAGGAUAUGUUGGGUCAG	5.95	5.99			
GCGGGAGCACAGAAGGCGGAACUAAAGCAAUUACCAAUAGUUAACAUGAGGAUCACCCAUGUGCCCGAGGAUAUGUCGAAAGUG			53.2	10.6	
GGACAUGAGGAUCACCCAUGUAGUGGAGGGCUCAGGCUCGCAAGAAGGUUAAGAAUAUAGUCAAUAAAGGAUAUUGAGGGCCGA	21.7	19.2			
GGACUAUCAGGAUAUACAUGAGGAUCACCCAUGUACUUUAGGUAAUGGGACUACACCGGUAGAAGGGAUUAAAG	116	84.8			
GGCAAGUGAUAGAAGGGAUACAUGAGGAUCACCCAUGUAAGGGCGAAGCCUACCCUCCUUAAAGAUCAGGAUAUAUUGCAGACG	20.3	19.6			
GGCCCACAUGAGGAUCACCCAUGUGUGGAUACCAGCCUCAUUUAGGGCCCUUGGCAGCCAGAUAGUAACAAGUCCGAAACACAGA					apparent Kd [9]: 93.3 nM; apparent Kd [10]: 94.1 nM
GGCCUUGUUGUUAUAGGACAUGAGGAUCACCCAUGUAUAUGUAAGGAUAUGAAUCGUAAGACGCAUCAGAAGGUACAGUACUGG	122	55.8			
GGCGGGAAAUGAGGAUAUGGUAGUUGAGAAACGCCAGAAGGCAUUGGCAAGGCUAGAGACAUGAGGAUCACCCAUGUAAUCAUA			8.35	7	
GGCUGCGAUGGCGGAAAUUAUUUACAUAGGCGAGGACCGGUACGGCCGCCACUCGAACGUACAUGAGGAUCACCCAUGUGAUAAU					apparent Kd [7]: 71.8 nM; apparent Kd [8]: 26.5 nM
